Legend:
[1] = target: T1, Adrenergic receptor alpha-1 (Rattus norvegicus, UniProt P15823+P23944+P43140); test: In vitro binding affinity towards alpha-1 adrenergic receptor using radioligand [3H]prazosin; assay type: protein assay
T1 sequence (P15823 whole entry): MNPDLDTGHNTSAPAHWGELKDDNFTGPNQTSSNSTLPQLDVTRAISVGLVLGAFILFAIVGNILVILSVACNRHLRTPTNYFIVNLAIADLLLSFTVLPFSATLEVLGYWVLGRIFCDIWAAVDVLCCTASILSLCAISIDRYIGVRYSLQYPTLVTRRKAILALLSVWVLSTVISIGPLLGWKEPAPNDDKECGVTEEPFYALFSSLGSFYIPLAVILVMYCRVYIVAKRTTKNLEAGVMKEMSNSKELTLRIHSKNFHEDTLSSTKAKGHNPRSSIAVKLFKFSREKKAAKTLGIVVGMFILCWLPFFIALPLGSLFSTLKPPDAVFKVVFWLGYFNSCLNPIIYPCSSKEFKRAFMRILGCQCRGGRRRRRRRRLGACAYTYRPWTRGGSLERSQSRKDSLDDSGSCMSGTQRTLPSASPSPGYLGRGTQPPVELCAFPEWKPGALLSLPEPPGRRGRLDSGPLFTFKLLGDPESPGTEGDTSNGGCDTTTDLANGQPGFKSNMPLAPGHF
T1 sequence (P23944 whole entry): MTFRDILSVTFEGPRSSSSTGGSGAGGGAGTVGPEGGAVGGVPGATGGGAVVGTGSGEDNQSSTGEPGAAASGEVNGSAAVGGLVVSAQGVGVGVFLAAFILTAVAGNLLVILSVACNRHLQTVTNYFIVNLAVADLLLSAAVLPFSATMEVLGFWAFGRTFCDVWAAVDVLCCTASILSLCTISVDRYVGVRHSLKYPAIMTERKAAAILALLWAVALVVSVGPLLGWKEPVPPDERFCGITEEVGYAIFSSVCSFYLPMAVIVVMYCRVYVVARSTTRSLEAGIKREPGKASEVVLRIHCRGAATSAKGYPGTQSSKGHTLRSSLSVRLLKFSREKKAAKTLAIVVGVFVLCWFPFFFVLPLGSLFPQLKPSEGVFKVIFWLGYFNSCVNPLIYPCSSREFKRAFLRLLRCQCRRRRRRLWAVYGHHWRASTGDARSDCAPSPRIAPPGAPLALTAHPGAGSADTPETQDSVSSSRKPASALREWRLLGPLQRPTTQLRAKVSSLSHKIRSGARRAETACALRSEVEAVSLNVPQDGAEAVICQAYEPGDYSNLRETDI
T1 sequence (P43140 whole entry): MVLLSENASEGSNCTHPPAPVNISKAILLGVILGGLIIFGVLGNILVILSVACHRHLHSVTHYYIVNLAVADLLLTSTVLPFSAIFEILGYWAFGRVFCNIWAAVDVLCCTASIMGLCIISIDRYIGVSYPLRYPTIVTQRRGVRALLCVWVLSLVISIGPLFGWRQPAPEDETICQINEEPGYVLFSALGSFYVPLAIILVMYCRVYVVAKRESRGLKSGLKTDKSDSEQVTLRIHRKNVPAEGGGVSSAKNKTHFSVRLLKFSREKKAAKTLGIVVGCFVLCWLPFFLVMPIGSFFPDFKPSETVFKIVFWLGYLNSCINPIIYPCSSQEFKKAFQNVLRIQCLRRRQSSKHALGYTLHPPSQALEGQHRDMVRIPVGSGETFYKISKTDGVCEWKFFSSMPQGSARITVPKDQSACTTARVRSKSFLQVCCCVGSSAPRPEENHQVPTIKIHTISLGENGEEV
Method in brief: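 Cerebral cortex from male Sprague-Dawley rats, membranes (about 250 µg protein) in 50 mM Tris-HCl/10 mM MgCl2 pH 7.4, incubated 30 min at 25 °C with 0.2 nM [3H]prazosin and varied competitor concentrations; 10 µM phentolamine for nonspecific. Triplicates, filtration and scintillation counting; Ki from fitted IC50 by Cheng-Prusoff.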

[2] = target: T2, 5-hydroxytryptamine receptor 1A (Rattus norvegicus, UniProt P19327); test: In vitro binding affinity towards 5-hydroxytryptamine 1A receptor was determined using radioligand [3H]-8-OH-DPAT
T2 sequence (P19327 whole entry): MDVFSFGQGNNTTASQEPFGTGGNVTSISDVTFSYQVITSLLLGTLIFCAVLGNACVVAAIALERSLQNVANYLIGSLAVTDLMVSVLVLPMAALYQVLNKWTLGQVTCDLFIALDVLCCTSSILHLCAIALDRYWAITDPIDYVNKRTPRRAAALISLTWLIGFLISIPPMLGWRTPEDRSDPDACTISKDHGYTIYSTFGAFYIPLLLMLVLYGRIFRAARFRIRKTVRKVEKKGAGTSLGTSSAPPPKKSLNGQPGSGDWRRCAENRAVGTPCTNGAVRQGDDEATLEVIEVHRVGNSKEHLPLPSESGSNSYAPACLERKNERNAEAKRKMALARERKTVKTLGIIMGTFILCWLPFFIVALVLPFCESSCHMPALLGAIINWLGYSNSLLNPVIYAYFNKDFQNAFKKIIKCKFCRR
Method in brief: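 Rat (male Sprague-Dawley) cerebral cortex membranes, about 1 mg protein, incubated 15 min at 37 °C with 0.6 nM [3H]8-OH-DPAT plus competitor in 50 mM Tris-HCl with 10 nM clonidine and 30 nM prazosin, pH 7.4. Nonspecific binding with 10 µM 5-HT. Triplicates; GF/B filtration, scintillation counting; IC50 curve fit, Ki by Cheng-Prusoff; 2-4 experiments.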

[3] = target: 5-hydroxytryptamine receptor 4 (Rattus norvegicus); test: In vitro binding affinity towards 5-HT4 receptor was determined
[4] = target: 5-hydroxytryptamine receptor 2A (Rattus norvegicus) (UniProt P14842); test: In vitro binding affinity towards 5-hydroxytryptamine 2A receptor was determined
[5] = target: D(2) dopamine receptor (Rattus norvegicus) (UniProt P61169); test: In vitro binding affinity towards D2 receptor was determined
[6] = target: 5-hydroxytryptamine receptor 3A (Rattus norvegicus) (UniProt P35563); test: In vitro binding affinity towards 5-hydroxytryptamine 3 receptor was determined
5-hydroxytryptamine receptor 3A (Rattus norvegicus), sequence (P35563 whole entry, looked up): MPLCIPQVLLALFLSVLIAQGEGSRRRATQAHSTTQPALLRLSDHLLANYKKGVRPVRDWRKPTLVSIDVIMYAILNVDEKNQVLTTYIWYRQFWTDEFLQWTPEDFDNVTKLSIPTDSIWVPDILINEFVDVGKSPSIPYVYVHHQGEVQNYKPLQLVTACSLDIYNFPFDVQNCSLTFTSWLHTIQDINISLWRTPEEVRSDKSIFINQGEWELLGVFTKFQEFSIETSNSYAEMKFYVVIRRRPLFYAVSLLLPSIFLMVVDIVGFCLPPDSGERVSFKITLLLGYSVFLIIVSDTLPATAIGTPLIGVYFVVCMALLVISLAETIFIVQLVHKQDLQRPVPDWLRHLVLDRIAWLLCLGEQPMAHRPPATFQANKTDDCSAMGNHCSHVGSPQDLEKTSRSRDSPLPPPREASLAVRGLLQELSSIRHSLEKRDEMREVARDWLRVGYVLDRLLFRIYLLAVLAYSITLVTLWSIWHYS

D(2) dopamine receptor (Rattus norvegicus), sequence (P61169 whole entry, looked up): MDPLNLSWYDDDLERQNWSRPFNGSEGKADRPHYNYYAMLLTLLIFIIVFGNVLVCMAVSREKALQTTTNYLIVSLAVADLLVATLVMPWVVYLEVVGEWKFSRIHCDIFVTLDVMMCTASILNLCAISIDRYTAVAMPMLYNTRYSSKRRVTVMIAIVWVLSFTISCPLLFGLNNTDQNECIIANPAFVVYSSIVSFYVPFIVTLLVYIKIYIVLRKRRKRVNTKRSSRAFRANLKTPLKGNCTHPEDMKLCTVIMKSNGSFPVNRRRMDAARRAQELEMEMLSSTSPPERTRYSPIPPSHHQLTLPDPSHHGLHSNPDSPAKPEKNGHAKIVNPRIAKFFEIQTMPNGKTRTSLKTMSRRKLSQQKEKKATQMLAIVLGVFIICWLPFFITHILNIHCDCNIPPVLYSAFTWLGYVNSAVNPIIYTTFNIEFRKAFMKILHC
5-hydroxytryptamine receptor 2A (Rattus norvegicus), sequence (P14842 whole entry, looked up): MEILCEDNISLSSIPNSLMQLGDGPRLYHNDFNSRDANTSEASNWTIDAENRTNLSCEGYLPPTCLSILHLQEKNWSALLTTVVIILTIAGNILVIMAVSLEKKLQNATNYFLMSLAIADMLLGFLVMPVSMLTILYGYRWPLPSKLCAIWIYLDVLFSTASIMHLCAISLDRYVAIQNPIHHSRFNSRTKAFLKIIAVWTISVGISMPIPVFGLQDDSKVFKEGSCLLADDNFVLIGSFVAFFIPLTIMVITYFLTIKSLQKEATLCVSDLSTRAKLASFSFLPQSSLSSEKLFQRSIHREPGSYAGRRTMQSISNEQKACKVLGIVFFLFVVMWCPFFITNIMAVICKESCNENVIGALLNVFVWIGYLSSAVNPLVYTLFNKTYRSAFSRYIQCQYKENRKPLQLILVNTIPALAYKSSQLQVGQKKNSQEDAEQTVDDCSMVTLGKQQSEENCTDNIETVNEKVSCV

Question: With `CC(C)C(=O)Nc1cccc(N2CCN(CCCCN3C(=O)C4CCCN4C3=O)CC2)c1.Cl` (stereo not drawn) as the compound, how does the Ki [1] read?
Answer: Its Ki is over 10000 nM.

Question: How did the Ki [2] turn out when `CCS(=O)(=O)Nc1cccc(N2CCN(CCCCN3C(=O)C4CCCN4C3=O)CC2)c1.Cl` (stereo not drawn) was run?
Answer: Its Ki is 27 nM.

Question: And the Ki [3]?
Answer: Its Ki is over 1000 nM.

Question: What about the Ki [1] of the same compound?
Answer: The Ki was over 10000 nM.

Question: What about the Ki [4] of the same compound?
Answer: The Ki was over 1000 nM.

Question: What about the Ki [5] of the same compound?
Answer: The Ki was 22 nM.

Question: What about the Ki [6] of the same compound?
Answer: The Ki was over 1000 nM.

Question: With `CC(C)C(=O)Nc1cccc(N2CCN(CCCN3C(=O)C4CCCCN4C3=O)CC2)c1.Cl` (stereo not drawn) as the compound, how does the Ki [2] read?
Answer: The Ki was over 1000 nM.

Question: And the Ki [1]?
Answer: Its Ki is over 10000 nM.

Question: Which results are given for `Cl.N#Cc1ccccc1N1CCN(CCCN2C(=O)C3CCCCN3C2=O)CC1` (stereo not drawn)?
Answer: Ki [2]: 33 nM; Ki [1]: 13 nM

Question: How did the Ki [2] turn out when `CCCCOc1ccccc1N1CCN(CCCN2C(=O)C3CCCN3C2=O)CC1.Cl` (stereo not drawn) was run?
Answer: Its Ki is 11 nM.

Question: And the Ki [1]?
Answer: The Ki was 30 nM.

Question: `Cl.Nc1cccc(N2CCN(CCCCN3C(=O)C4CCCCN4C3=O)CC2)c1` (stereo not drawn) was tested. Which Ki [2] did it give?
Answer: Its Ki is 80 nM.

Question: And the Ki [1]?
Answer: The Ki was 215 nM.

Question: How did the Ki [2] turn out when `COc1ccccc1N1CCN(CCCCN2CC(=O)N3CCCC3C2=O)CC1.Cl` (stereo not drawn) was run?
Answer: The Ki was 8.6 nM.

Question: And the Ki [1]?
Answer: The Ki was 28 nM.

Question: Which Ki [2] does the source give for `CCCNC(=O)c1ccccc1N1CCN(CCCCN2C(=O)C3CCCCN3C2=O)CC1.Cl` (stereo not drawn) here?
Answer: Its Ki is 341 nM.

Question: What about the Ki [1] of the same compound?
Answer: Its Ki is over 1000 nM.

Question: What does the source list for `CCCCOc1ccccc1N1CCN(CCCCN2C(=O)C3CCCCN3C2=O)CC1.Cl` (stereo not drawn)?
Answer: Ki [2]: 1.2 nM; Ki [1]: 0.4 nM

Question: `Cl.N#Cc1ccccc1N1CCN(CCCCN2C(=O)C3CCCN3C2=O)CC1` (stereo not drawn) was tested. Which Ki [2] did it give?
Answer: Its Ki is 3.7 nM.

Question: What about the Ki [1] of the same compound?
Answer: Its Ki is 8 nM.

Question: What does the source list for `CCCOC(=O)c1ccccc1N1CCN(CCCCN2CC(=O)N3CCCCC3C2=O)CC1.Cl` (stereo not drawn)?
Answer: Ki [2]: 24 nM; Ki [1]: 561 nM

Question: Which Ki [2] does the source give for `Cc1ccccc1N1CCN(CCCCN2C(=O)C3CCCN3C2=O)CC1.Cl` (stereo not drawn) here?
Answer: Its Ki is 16 nM.

Question: And the Ki [1]?
Answer: Its Ki is 10 nM.

Question: How did the Ki [2] turn out when `Cl.N#Cc1ccccc1N1CCN(CCCN2CC(=O)N3CCCC3C2=O)CC1` (stereo not drawn) was run?
Answer: The Ki was 31 nM.

Question: And the Ki [1]?
Answer: Its Ki is 28 nM.

Question: For `CCCOC(=O)c1ccccc1N1CCN(CCCCN2C(=O)C3CCCN3C2=O)CC1.Cl` (stereo not drawn), which Ki [2] is on record?
Answer: The Ki was 3.9 nM.

Question: And the Ki [1]?
Answer: Its Ki is 51 nM.

Question: Which Ki [2] does the source give for `Cc1ccccc1N1CCN(CCCCN2CC(=O)N3CCCCC3C2=O)CC1.Cl` (stereo not drawn) here?
Answer: The Ki was 27 nM.

Question: What about the Ki [1] of the same compound?
Answer: Its Ki is 29 nM.

Question: What does the source list for `Cl.O=C1C2CCCN2C(=O)CN1CCCCN1CCN(c2cccc(C(F)(F)F)c2)CC1` (stereo not drawn)?
Answer: Ki [2]: 3.6 nM; Ki [1]: 95 nM

Question: For `CCCNC(=O)c1ccccc1N1CCN(CCCCN2CC(=O)N3CCCC3C2=O)CC1.Cl` (stereo not drawn), which Ki [2] is on record?
Answer: Its Ki is over 1000 nM.

Question: And the Ki [1]?
Answer: The Ki was over 1000 nM.

Question: For `CCCCOc1ccccc1N1CCN(CCCN2CC(=O)N3CCCCC3C2=O)CC1.Cl` (stereo not drawn), which Ki [2] is on record?
Answer: Its Ki is 110 nM.

Question: And the Ki [1]?
Answer: Its Ki is 79 nM.

Question: What does the source list for `Cl.O=C1C2CCCN2C(=O)N1CCCN1CCN(c2cccc(Br)c2)CC1` (stereo not drawn)?
Answer: Ki [2]: 33 nM; Ki [1]: 29 nM

Question: For `Cc1ccccc1N1CCN(CCCN2C(=O)C3CCCCN3C2=O)CC1.Cl` (stereo not drawn), which Ki [2] is on record?
Answer: Its Ki is 134 nM.

Question: What about the Ki [1] of the same compound?
Answer: The Ki was 5.3 nM.

Question: How did the Ki [2] turn out when `COc1ccccc1N1CCN(CCCN2CC(=O)N3CCCCC3C2=O)CC1.Cl` (stereo not drawn) was run?
Answer: The Ki was 126 nM.

Question: And the Ki [1]?
Answer: The Ki was 16 nM.

Question: With `CC(C)C(=O)Nc1cccc(N2CCN(CCCN3CC(=O)N4CCCC4C3=O)CC2)c1.Cl` (stereo not drawn) as the compound, how does the Ki [2] read?
Answer: Its Ki is 326 nM.

Question: And the Ki [1]?
Answer: Its Ki is over 1000 nM.

Question: How did the Ki [2] turn out when `CCCOC(=O)c1ccccc1N1CCN(CCCN2C(=O)C3CCCCN3C2=O)CC1.Cl` (stereo not drawn) was run?
Answer: Its Ki is 60 nM.

Question: What about the Ki [1] of the same compound?
Answer: Its Ki is 41 nM.

Question: `Cl.Nc1cccc(N2CCN(CCCN3C(=O)C4CCCN4C3=O)CC2)c1` (stereo not drawn) was tested. Which Ki [2] did it give?
Answer: Its Ki is over 1000 nM.

Question: And the Ki [1]?
Answer: Its Ki is over 1000 nM.

Question: Which Ki [2] does the source give for `Cl.O=C1C2CCCCN2C(=O)N1CCCCN1CCN(c2cccc(Br)c2)CC1` (stereo not drawn) here?
Answer: Its Ki is 4 nM.

Question: And the Ki [1]?
Answer: The Ki was 5.3 nM.

Question: Which results are given for `CCCNC(=O)c1ccccc1N1CCN(CCCN2C(=O)C3CCCN3C2=O)CC1.Cl` (stereo not drawn)?
Answer: Ki [2]: > 1000 nM; Ki [1]: > 1000 nM

Question: Which results are given for `CC(C)C(=O)Nc1cccc(N2CCN(CCCCN3CC(=O)N4CCCCC4C3=O)CC2)c1.Cl` (stereo not drawn)?
Answer: Ki [2]: 169 nM; Ki [1]: > 10000 nM

Question: What does the source list for `Cl.N#Cc1ccccc1N1CCN(CCCCN2CC(=O)N3CCCCC3C2=O)CC1` (stereo not drawn)?
Answer: Ki [2]: 14 nM; Ki [1]: 27 nM

Question: Which results are given for `CCCCOc1ccccc1N1CCN(CCCCN2CC(=O)N3CCCC3C2=O)CC1.Cl` (stereo not drawn)?
Answer: Ki [2]: 6.5 nM; Ki [1]: 18 nM

Question: For `Cl.O=C1C2CCCCN2C(=O)CN1CCCN1CCN(c2cccc(C(F)(F)F)c2)CC1` (stereo not drawn), which Ki [2] is on record?
Answer: Its Ki is 214 nM.

Question: What about the Ki [1] of the same compound?
Answer: The Ki was 252 nM.

Question: How did the Ki [2] turn out when `CCCNC(=O)c1ccccc1N1CCN(CCCN2CC(=O)N3CCCCC3C2=O)CC1.Cl` (stereo not drawn) was run?
Answer: The Ki was over 10000 nM.

Question: What about the Ki [1] of the same compound?
Answer: Its Ki is over 1000 nM.

Question: `CCCOC(=O)c1ccccc1N1CCN(CCCN2CC(=O)N3CCCC3C2=O)CC1.Cl` (stereo not drawn) was tested. Which Ki [1] did it give?
Answer: The Ki was 26 nM.

Question: With `Cc1ccccc1N1CCN(CCCN2CC(=O)N3CCCC3C2=O)CC1.Cl` (stereo not drawn) as the compound, how does the Ki [2] read?
Answer: The Ki was 27 nM.

Question: And the Ki [1]?
Answer: Its Ki is 23 nM.
